For 2 compounds, Activity and IC50 results are on record in ChEMBL document CHEMBL3576798, “Depsipeptide companeramides from a Panamanian marine cyanobacterium associated with the coibamide producer” (J Nat Prod, 2015).

The test system of assay [1] is NCI-H460. The assay is described as follows: Cytotoxicity against human NCI-H460 cells at 1 uM after 24 hrs by MTT assay. It counts as functional, cell-based. Summed up: (§1)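 MTT viability assay; cells seeded at 3000 per well the day before treatment, kept under standard growth conditions. Compounds dissolved in 100% DMSO (stored −20 °C), final DMSO at most 0.1%. Viability relative to vehicle-treated cells set as 100%; coibamide A (30 nM) as control cancer cell toxin.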
For orientation: Formazan colour is commonly taken as a measure of viable cells.

The subject of assay [2] is MDA-MB-231. Put plainly: Cytotoxicity against human MDA-MB-231 cells at 1 uM after 24 hrs by MTT assay. The format is functional, cell-based. The essentials: as §1
For assay [3], the system named is SF-295. Put plainly: Cytotoxicity against human SF295 cells at 1 uM after 24 hrs by MTT assay. The format is functional, cell-based. Summed up:
as §1

The test system of assay [4] is SK-OV-3. Put plainly: Cytotoxicity against human SKOV3 cells at 1 uM after 24 hrs by MTT assay. The format is functional, cell-based. The essentials:
as §1

The subject of assay [5] is Plasmodium falciparum. The assay is described as follows: Antiplasmodial activity against chloroquine-sensitive Plasmodium falciparum D6 in human erythrocyte after 72 hrs by SYBR Green I assay. It counts as functional, organism-based. As to conditions: D6, 72 h. Summed up:
(§2)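 Asynchronous parasites grown in human erythrocytes at 2% hematocrit in RPMI 1640 with 0.5% Albumax, 45 μg/L hypoxanthine, 50 μg/L gentamicin. Samples (10 mM stock in sterile water) serially diluted in medium, quadruplicate wells at 0.2% parasitemia, 2% hematocrit; 72 h at 37 °C. Lysis buffer with SYBR Green I added, 1 h rt dark, fluorescence ex 497/em 520 nm; IC50 by nonlinear regression of logistic dose–response curves.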

For assay [6], the system named is Plasmodium falciparum. The assay is described as follows: Antiplasmodial activity against chloroquine-resistant Plasmodium falciparum Dd2 in human erythrocyte after 72 hrs by SYBR Green I assay. As to conditions: Dd2, 72 h. The format is functional, organism-based. Summed up: as §2
The subject of assay [7] is Plasmodium falciparum. Put plainly: Antiplasmodial activity against chloroquine-resistant Plasmodium falciparum 7G8 in human erythrocyte after 72 hrs by SYBR Green I assay. It counts as functional, organism-based. Conditions: 7G8, 72 h. The essentials: as §2

As usually defined, the IC50 is the concentration needed to halve the response being measured. Read a high IC50 as weaker potency.

The source made the active and inactive calls. No cut-off for these calls is given here.

With `C#CCCC[C@H]1NC(=O)[C@H](C(C)C)N(C)C(=O)[C@H](C)NC(=O)[C@H](CC(C)C)N(C)C(=O)[C@@H]2CCCN2C(=O)[C@H]([C@H](C)CC)NC(=O)[C@H](C(C)C)N(C)C(=O)[C@H]([C@H](C)CC)NC(=O)[C@@H](C)N(C)C(=O)[C@H](C(C)C)OC(=O)[C@H]1C`, the result in assay [1], in assay [2], in assay [3] and in assay [4] was inactive. Further, the results for the half-maximal inhibitory concentration (IC50) in assay [5], in assay [6] and in assay [7] were 570 nM, 1000 nM and 1100 nM, respectively.

As to `C#CCCC[C@H]1NC(=O)[C@H](C(C)C)N(C)C(=O)[C@H](C(C)C)NC(=O)[C@@H](C)N(C)C(=O)[C@@H]2CCCN2C(=O)[C@H]([C@H](C)CC)NC(=O)[C@H](C(C)C)N(C)C(=O)[C@H](C(C)C)NC(=O)[C@H](C)N(C)C(=O)[C@H](C(C)C)OC(=O)[C@H]1C`, the values for the IC50 in assay [5], in assay [6] and in assay [7] were 220 nM, 230 nM and 700 nM, respectively.
